The test system of data set [1] is Salmonella typhimurium. The data set can be described thus: Antimutagenic activity against PhIP-induced Salmonella typhimurium TA98 mutagenesis preincubated at 0.5 umol/plate for 25 mins by Ames test in presence of S9 liver homogenate relative to control. Type of data set: functional, organism-based. The conditions noted are these: Salmonella enterica subsp. enterica serovar Typhimurium, Liver S9 fraction. Put shortly:
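IP0.5 is the percent inhibition of PhIP-positive-control revertants (0.1×10^-7 mol/plate PhIP, TA98, with S9) at 0.5 µmol/plate tetrapyrrole. It was derived from dose-response data in the 25 min preincubation plate assay, with 48 h incubation at 37 °C. Three positive-control plates and six solvent-control plates per test.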

The subject of data set [2] is Salmonella typhimurium. As to the kind of experiment: Antimutagenic activity against PhIP-induced Salmonella typhimurium TA98 mutagenesis preincubated at 0.01 to 10 umol/plate for 25 mins by Ames test in presence of S9 liver homogenate relative to control. The conditions noted are these: Salmonella enterica subsp. enterica serovar Typhimurium, Liver S9 fraction. In kind it is functional, organism-based.

The subject of data set [3] is Salmonella typhimurium. As to the kind of experiment: Mutagenic activity in Salmonella typhimurium TA98 mutagenesis preincubated at 0.5 umol/plate for 25 mins by Ames test in presence of S9 liver homogenate relative to aflatoxin B1. In kind it is toxicity, organism-based, Liver S9 fraction. Conditions: salmonella enterica subsp. enterica serovar typhimurium.
In data set [4] the test system is Salmonella typhimurium. The data set can be described thus: Antimutagenic activity against PhIP-induced Salmonella typhimurium TA98 mutagenesis assessed as reduction in His+ revertants after 48 hrs by microscopy in presence of S9 liver homogenate. In kind it is functional, organism-based. Conditions: Salmonella enterica subsp. enterica serovar Typhimurium, Liver S9 fraction. Put shortly:
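Ames preincubation in TA98 with rat liver S9 mix (Aroclor 1254-induced, with NADP and glucose-6-phosphate). PhIP was 0.1×10^-7 mol/plate in DMSO; tetrapyrroles were in DMSO at 0.01–2 µmol/plate (bilirubin 0.01–0.75). Preincubation 25 min at 37 °C with shaking, then top agar on minimal glucose plates for 48 h at 37 °C. His+ revertants counted manually after microscopic lawn check. Triplicate plates, repeated independently.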

Activity calls are given as the source filed them. The rule behind the calls is not given here.

For the molecule `C=CC1=C(C)/C(=C/C2=NC(=C\c3[nH]c(/C=C4\NC(=O)C(C)=C4C=C)c(C)c3CCC(=O)O)/C(CCC(=O)O)=C2C)NC1=O` [BILIVERDIN], the inhibition (usually the share of the control response that was lost under treatment) in the data set with Salmonella typhimurium [1] was 78%. Further, the result in the data set with Salmonella typhimurium [2] and in the data set on Salmonella typhimurium [4] was Active. Further, the Activity in the data set on Salmonella typhimurium [3] was 363%.

`C=CC1=C(C)/C(=C/c2[nH]c(Cc3[nH]c(/C=C4\NC(=O)C(C)=C4C=C)c(C)c3CCC(=O)NCCS(=O)(=O)O)c(CCC(=O)NCCS(=O)(=O)O)c2C)NC1=O` [BILIRUBIN DITAURATE]: in the data set on Salmonella typhimurium [1], the inhibition was found to be 64%. For the same molecule, the Activity in the data set with Salmonella typhimurium [3] is given as 268%.

Consider `C=CC1=C(C)/C(=C/c2[nH]c(Cc3[nH]c(/C=C4\NC(=O)C(C)=C4C=C)c(C)c3CCC(=O)O)c(CCC(=O)O)c2C)NC1=O` [BILIRUBIN], for which, in the data set with Salmonella typhimurium [1], the inhibition stood at 82%. Besides, in the data set on Salmonella typhimurium [3], the Activity is 352%.

Consider `CCC1=C(C)[C@H](CC2=N/C(=C\c3[nH]c(C[C@@H]4N=C(O)C(C)=C4CC)c(C)c3CCC(=O)O)C(CCC(=O)O)=C2C)N=C1O`, for which the inhibition in the data set with Salmonella typhimurium [1] stood at 48%. For the same molecule, in the data set on Salmonella typhimurium [2], the result was Active.

For the molecule `CC[C@H]1[C@H](Cc2[nH]c(/C=C3\N=C(C[C@@H]4NC(=O)[C@H](CC)[C@H]4C)C(C)=C3CCC(=O)O)c(CCC(=O)O)c2C)NC(=O)[C@@H]1C`, the inhibition with Salmonella typhimurium [1] is 57%. Besides, in the data set on Salmonella typhimurium [2], the result was Active.

For the molecule `C=CC1=C(C)/C(=C\c2[nH]c(Cc3[nH]c(/C=C4/NC(=O)C(C)=C4C=C)c(C)c3CCC(=O)OC)c(CCC(=O)OC)c2C)NC1=O`, in the data set on Salmonella typhimurium [1], the inhibition turned out to be 68%.

`C=CC1=C(C)/C(=C/C2=NC(=C\c3[nH]c(/C=C4/NC(=O)C(C)=C4C=C)c(C)c3CCC(=O)OC)/C(CCC(=O)OC)=C2C)NC1=O`: the inhibition in the data set on Salmonella typhimurium [1] is 55%. The result in the data set with Salmonella typhimurium [2] and in the data set with Salmonella typhimurium [4] was Active.

As to `C=CC1=C(C)c2cc3[nH]c(cc4nc(cc5[nH]c(cc1n2)c(C)c5CCC(=O)O)C(CCC(=O)O)=C4C)c(C)c3C=C`, the inhibition in the data set with Salmonella typhimurium [1] stood at 97%.
